Screens deposited in PubChem by The Scripps Research Institute Molecular Screening Center.
Most compounds without a hit are left out; they make up all but 4.6% or so of the library.
OX1R antag-1: blocks the human orexin 1 receptor. O43613. CHO/OX1R cells, Fluo-8 calcium fluorescence, orexin A. inhibition, % at 5 µM. 330,000 tested, 0.43% active. AID 434989;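 active = inhibition above its plate's threshold, mean inhibition of all tested compounds on the plate plus 3 SD, cut at about 37% in these data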;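 note: 0% = orexin A challenge wells and 100% = SB-334867-A antagonist wells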
OX1R antag-2: antagonists of human orexin 1 receptor (OX1R) | AID 485270 | 330,000 tested, 1.8% active | O43613 | OX1R-expressing cells, FRET antagonist read-out | inhibition, % at 6.6 µM; in the data active = inhibition mostly above about 38%, no sharp cut-off; inactive = mostly below about 40%;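 note: 0% = agonist challenge alone and 100% = reference antagonist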
TAAR1 antag: antagonists of human TAAR1 | Q96RJ0 | CHO RD-HGA16 TAAR1, Fluo-8 calcium fluorescence, antagonist | inhibition, % at 3 µM | 360,000 tested, 1.5% active;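 active = inhibition above a per-plate cutoff, the mean inhibition of test compounds on that plate plus 3 SD, cut at about 49% in these data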;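 note: 0% = DMSO plus EC80 beta-PEA response and 100% = DMSO alone without agonist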
Target sequence (Q96RJ0 whole entry, looked up): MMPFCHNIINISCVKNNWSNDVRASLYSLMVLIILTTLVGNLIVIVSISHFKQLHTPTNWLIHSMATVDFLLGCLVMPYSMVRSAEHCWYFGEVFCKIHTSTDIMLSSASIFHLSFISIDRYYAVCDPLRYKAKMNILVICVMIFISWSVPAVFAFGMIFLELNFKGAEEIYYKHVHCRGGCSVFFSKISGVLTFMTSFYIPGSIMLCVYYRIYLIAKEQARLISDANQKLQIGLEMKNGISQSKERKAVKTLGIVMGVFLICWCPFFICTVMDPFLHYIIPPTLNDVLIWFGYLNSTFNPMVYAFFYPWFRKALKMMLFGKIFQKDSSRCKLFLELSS
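Test system: hTAAR1-expressing CHO RD-HGA16 cells, Gα16-coupled; Probe or stimulus: EC80 β-phenethylamine stimulus; Compound dosing: single nominal final test compound concentration of 3 µM; Timing: 140 s kinetic read after compound, 140 s after agonist; Signal: Fluo-8 calcium-sensitive fluorescence; Measure: % inhibition of agonist calcium response; Controls: DMSO and EC80 PEA controls.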
TAAR1 agonist: human TAAR1 agonism. Q96RJ0. CHO RD-HGA16 TAAR1, Fluo-8 calcium fluorescence; vehicle wells 0%, saturating PEA agonist 100%. activation, % at 3 µM. 360,000 tested, 0.99% active;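 active = activation above the mean activation of all test compounds in the run plus 3 SD, cut at about 38% in these data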
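Test system: RD-HGA16 (CHO) cells co-expressing Gα16 and hTAAR1 / Benchmarks: DMSO vehicle as 0%, PEA at EC100 as 100% / Repeats: no replicates (n 1) / Measure: % activation from peak over basal fluorescence ratio, DMSO-to-PEA scaled / Timing: 17-24 h plating, Fluo-8 75 min 37 °C, 30 min RT / Technique: kinetic Fluo-8 calcium fluorescence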
GPR7 antag: human neuropeptides B/W receptor 1 antagonism | GPR7-expressing cells, fluorescence antagonist assay | AID 1861 | 290,000 tested, 1.1% active | inhibition, % at 4.4 µM; in the data active = inhibition above about 16%, passing the limit was not always enough;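 note: cells stimulated with the agonist NPW; 0% = agonist with vehicle and 100% = vehicle without agonist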
Target sequence (P48145 whole entry, looked up): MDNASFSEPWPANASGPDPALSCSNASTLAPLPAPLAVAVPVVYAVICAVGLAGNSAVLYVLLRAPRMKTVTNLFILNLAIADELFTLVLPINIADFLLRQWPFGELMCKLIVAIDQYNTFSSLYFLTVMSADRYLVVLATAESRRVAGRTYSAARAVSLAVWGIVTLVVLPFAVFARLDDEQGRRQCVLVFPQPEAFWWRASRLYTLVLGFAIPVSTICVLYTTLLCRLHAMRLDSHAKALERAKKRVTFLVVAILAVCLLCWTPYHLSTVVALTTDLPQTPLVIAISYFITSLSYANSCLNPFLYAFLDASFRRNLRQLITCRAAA
CHO parental Ca: signal in parental CHO cells, OX1R antagonist counter-screen | parental CHO-K1, ATP-induced calcium, Fluo-8 fluorescence | inhibition, % at 5.6 µM | 330,000 tested, 0.63% active;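 active = inhibition above that plate's mean sample inhibition plus 3 SD, cut at about 26% in these data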;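 note: 0% = ATP-challenged DMSO wells and 100% = DMSO wells without ATP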
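Assay system – parental CHO cells · Reagent – ATP stimulus · Detection – intracellular calcium via Fluo-8 no-wash fluorescent dye · Evaluation – percent inhibition of ATP-evoked calcium rise, normalized to controls · Controls – ATP wells versus no-ATP DMSO wells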
nonsel antag count: counter-screen for TAAR1 antagonists: nonselective antagonists | shares compounds with TAAR1 antag | counterscreen cell line, calcium fluorescence, antagonist mode | inhibition, % at 3 µM | 2,400 tested, 77% active | AID 651780; in the data active = inhibition above about 22%;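 note: CHO-Ga16 host cells stimulated with ATP at an EC80 level; 0% = agonist EC80 plus vehicle and 100% = vehicle without agonist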
TAAR1 ant conf: confirmation of human TAAR1 antagonists; shares compounds with TAAR1 antag; TAAR1-expressing cells, fluorescence antagonist read-out; inhibition, % at 3 µM; 2,400 tested, 40% active; AID 651785; in the data active = inhibition above about 49%;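 note: CHO-Ga16 host cells challenged with agonist PEA near its EC80; 0% = agonist at EC80 plus vehicle and 100% = vehicle with no agonist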
Ga16 nonsel ag: nonselective Ga16 agonist in TAAR1 antagonist counter-screen; shares compounds with TAAR1 antag; Ga16-expressing cells, calcium fluorescence, agonist counterscreen; activation, % at 3 µM; 2,400 tested, 18% active; in the data active = activation above about 12%;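 note: 0% = vehicle wells and 100% = saturating stimulus response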
TAAR1 ag count: counter-screen for human TAAR1 antagonists: TAAR1 agonists | shares compounds with TAAR1 antag | hTAAR1 cell line, fluorescence activation, agonist mode | activation, % at 3 µM | 2,400 tested, 2% active | AID 651955; in the data active = activation above about 37%;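 note: CHO cells stably expressing TAAR1 with calcium dye readout; 0% = DMSO vehicle and 100% = full agonist response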
* = called active by the depositor.

For COc1cccc(N2CCN(c3ncnc4c3cnn4-c3ccc(C)cc3C)CC2)c1 the results were OX1R antag-1 38.9, OX1R antag-2 43.4*, TAAR1 antag 95.8*, TAAR1 agonist 4.5, GPR7 antag -11.3, CHO parental Ca 42.4*, nonsel antag count 48.1*, TAAR1 ant conf 64.8*, Ga16 nonsel ag 9.2 and TAAR1 ag count 4.5.
COC(=O)c1c(-c2ccc(OC)cc2)oc2ccc(-c3ccc(OC)nc3)cc12 was read as OX1R antag-1 -18.5, OX1R antag-2 10.5, TAAR1 antag 12.0, TAAR1 agonist 13.5, GPR7 antag -6.6 and CHO parental Ca -5.6.
Screening CC(/C=C(\NC(=O)c1ccccc1)C(=O)N=Nc1c(O)[nH]c2ccc(C)cc12)=C\c1ccccc1 returned OX1R antag-1 -17.4, OX1R antag-2 68.4, TAAR1 antag 64.8*, TAAR1 agonist 11.2, GPR7 antag -2.7, CHO parental Ca -19.4, nonsel antag count 20.3, TAAR1 ant conf 47.0, Ga16 nonsel ag 7.0 and TAAR1 ag count 5.4.
For CCCn1c(SCC(=O)c2c(C)[nH]c(C)c2C(=O)OCC)nc2ccccc21 the results were OX1R antag-1 -26.1, OX1R antag-2 25.9, TAAR1 antag 49.3*, TAAR1 agonist 12.0, GPR7 antag -1.4, CHO parental Ca -31.1, nonsel antag count 17.6, TAAR1 ant conf 33.6, Ga16 nonsel ag 10.2 and TAAR1 ag count 15.5.
`CCO[C@@H]1OC(C(=O)N2CCN(Cc3ccccc3)CC2)=C[C@H](c2csc3ccccc23)[C@H]1CCCO` gave OX1R antag-1 -27.1, OX1R antag-2 22.2, TAAR1 antag 52.0*, TAAR1 agonist 9.3, GPR7 antag -15.3, CHO parental Ca -1.7, nonsel antag count 22.6*, TAAR1 ant conf 24.9, Ga16 nonsel ag 5.3 and TAAR1 ag count 1.0.
Screening COc1ccc(C=NNC(=S)NC23CC4CC(CC(C4)C2)C3)cc1OC returned TAAR1 antag -8.6 and TAAR1 agonist 1.2.
`COC(=O)C1=C(C)N(Cc2cccc(C(F)(F)F)c2)C(=NCc2ccccc2C(F)(F)F)NC1c1ccc(Cl)cc1` (stereo not drawn) gave TAAR1 antag -23.5 and TAAR1 agonist 2.5.
O=C(Nc1ccccc1)c1nc[nH]c1C(=O)N1CCc2ccccc2C1 was read as OX1R antag-1 -20.8, OX1R antag-2 11.7, TAAR1 antag 7.7, TAAR1 agonist 4.3 and CHO parental Ca -26.5.
Cc1[nH]c2ccccc2c1C(=O)COC(=O)C1CC(=O)N(Cc2ccccc2)C1 (stereo not drawn) was read as OX1R antag-1 -11.9, OX1R antag-2 32.2, TAAR1 antag 70.3*, TAAR1 agonist 26.1, GPR7 antag 12.7, CHO parental Ca -13.6, nonsel antag count 30.8*, TAAR1 ant conf 52.7*, Ga16 nonsel ag 12.9* and TAAR1 ag count 13.1.
`Cc1ccc(-c2nnc(N3CCN(C(=O)c4cccs4)CC3)c3ccccc23)cc1` gave OX1R antag-1 -17.2, OX1R antag-2 -4.9, TAAR1 antag -25.0, TAAR1 agonist 3.4, GPR7 antag -3.5 and CHO parental Ca -22.4.
For COc1cc(C(=O)NCCc2c[nH]c3ccccc23)ccc1OCc1c(C)noc1C the results were OX1R antag-1 -3.7, OX1R antag-2 12.8, TAAR1 antag 62.7*, TAAR1 agonist 15.6, GPR7 antag 3.0, CHO parental Ca 5.2, nonsel antag count 31.2*, TAAR1 ant conf 48.2, Ga16 nonsel ag 9.7 and TAAR1 ag count 8.2.
Screening O=C(C1CCC(=O)N1Cc1cccs1)N1CCOCC1 (stereo not drawn) returned OX1R antag-1 -6.9, OX1R antag-2 4.7, TAAR1 antag 18.2, TAAR1 agonist 5.8, GPR7 antag -10.0 and CHO parental Ca -9.4.
`COC(=O)C1CCN(C2CN(Cc3cn(Cc4ccc(C(F)(F)F)cc4)nn3)S(=O)(=O)C2)CC1` (stereo not drawn) gave TAAR1 antag -6.8 and TAAR1 agonist 5.8.
COc1ccc(-c2cc(C(=O)Nc3ccccc3SC)no2)cc1OC was read as OX1R antag-1 -12.8, OX1R antag-2 11.0, TAAR1 antag 0.6, TAAR1 agonist 1.8, GPR7 antag -15.6 and CHO parental Ca -13.8.
`CCOc1cc(/C=N/NC(N)=O)cc(Br)c1OCC(=O)Nc1cccc2ccccc12` gave OX1R antag-1 -21.1, OX1R antag-2 52.7, TAAR1 antag 66.3*, TAAR1 agonist 37.0, GPR7 antag 0.3, CHO parental Ca 15.2, nonsel antag count 30.5*, TAAR1 ant conf 54.9*, Ga16 nonsel ag 13.8* and TAAR1 ag count 17.4.
CC(C)c1[nH]nc2c1C(c1ccc3c(c1)OCO3)NC2=O (stereo not drawn) was read as TAAR1 antag -8.9 and TAAR1 agonist 3.1.
O=C(N/N=C/c1cn(-c2ccccc2)nc1-c1cc2ccccc2o1)c1ccncc1 was read as OX1R antag-1 -12.8, OX1R antag-2 9.6, TAAR1 antag 48.2, TAAR1 agonist 6.7, GPR7 antag 10.6 and CHO parental Ca -28.0.
COc1ccc(N2CCN(C(=O)c3cccc(NS(=O)(=O)c4cccc(F)c4)c3)CC2)cc1 was read as TAAR1 antag -29.4, TAAR1 agonist 1.3 and GPR7 antag -3.4.
`CC(=O)c1ccc(OC2(C)CCN(Cc3csc4ccccc34)C2)cc1` (stereo not drawn) gave TAAR1 antag 1.4 and TAAR1 agonist -2.0.
Cn1cc(CCOCc2ccccc2)c2ccccc21 was read as TAAR1 antag -13.0 and TAAR1 agonist -1.1.
`COc1ccc(NC(=O)C2CCCCC2)cc1S(=O)(=O)N1CCOCC1` gave OX1R antag-1 -12.3, OX1R antag-2 10.1, TAAR1 antag -7.4, TAAR1 agonist 1.5 and CHO parental Ca -12.8.
`O=c1[nH]c(=S)[nH]c2c1C(c1ccc(Cl)cc1)OC(C1CCCCC1)C2` (stereo not drawn) gave TAAR1 antag -23.9 and TAAR1 agonist -2.4.
`O=C(Nc1ccc(F)cc1)Nc1csc2ccccc12` gave OX1R antag-1 18.1, OX1R antag-2 28.6, TAAR1 antag 31.7, TAAR1 agonist 3.3, GPR7 antag 8.2 and CHO parental Ca 12.2.
